CASP6 VEID inh: human caspase-6 inhibitors, primary screen, biochemical, VEID-R110 fluorescence, single point, set 2; 350,000 compounds, 0.53% hits; inhibition, % at 12.5 µM; purified caspase-6, Z-VEID-R110 cleavage fluorescence;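 active = mean inhibition across replicates at least about 35%, with every replicate also reaching that limit, limit read from the data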
Target sequence (P55212 24-179 limits assumed): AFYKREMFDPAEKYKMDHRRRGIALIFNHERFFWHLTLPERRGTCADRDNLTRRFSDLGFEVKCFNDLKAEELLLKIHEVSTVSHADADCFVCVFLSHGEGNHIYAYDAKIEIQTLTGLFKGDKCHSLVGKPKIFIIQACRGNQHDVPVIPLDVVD
Target sequence (P55212 194-293 limits assumed): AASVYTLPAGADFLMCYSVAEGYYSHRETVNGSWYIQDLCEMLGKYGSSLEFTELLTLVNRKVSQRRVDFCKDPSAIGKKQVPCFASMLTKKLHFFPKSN
DENV2 CPE: inhibitors of DENV2 cytopathic effect, primary screen, cell-based, plate reader, single concentration. DENV2-infected cells, cytopathic effect rescue. CPE inhibition, % at 9.99 µM. 350,000 compounds, 1.7% hits; in the data active = CPE inhibition above about 20%, passing the limit was not always enough; tested in BHK-21 cells
CaV13 FRET inh: Disruptors of the CACNA1D IQ motif to Ca2+-dependent inactivation inhibitor domain association, primary screening, Förster resonance energy transfer in intact living …. HEK cells, CFP/YFP FRET ICDI-IQ, plate reader, 10 min; percent FRET-ratio fall versus neutral wells. inhibition, % at 12.3 µM. 340,000 compounds, 0.098% hits;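 active = mean replicate inhibition of at least 30% and at least 1% of replicates passing that level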
XiGFP reactiv: activators of inactive X chromosome reactivation, primary screen, imaging, XiGFP fibroblasts, GFP high-content imaging, set 2; XiGFP mouse fibroblasts, % GFP-positive cells imaging, 3 d; cells co-treated with 5-aza-dC sensitizer; scaled so ellipticine positive control = 100%; activation, % at 7.58 µM; 360,000 compounds, 0.055% hits; AID 743238, 2013;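 active = mean normalized replicate activation at least 10% and every replicate at or above 10%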
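Material: XiGFP fibroblasts, SV40-immortalized. Buffer or medium: DMEM plus 5-aza-dC sensitizer. Compound: single concentration per compound, delivered by pin transfer. Times: 3 days compound exposure. Controls: ellipticine 6 µM.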
FN deposition inh: inhibitors of fibronectin matrix deposition, primary screen, AH1F cells, Alexa488-fibronectin fluorescence, plate reader. AH1F fibroblasts, overnight. inhibition, % at 12.6 µM. 350,000 compounds, 0.086% hits;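 active = mean inhibition across replicates of 30% or more, regardless of how many single replicates reach that level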
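Material: AH1F fibroblasts assembling fluorescent fibronectin matrix; amount: 10000 AH1F cells/well; medium: DMEM, 2% serum; reagent: Alexa488-fibronectin, 24 nM final in well; dosing: single compound dose, delivered by pin transfer; incubation: 1 h adhesion, overnight exposure; detection: fluorescence after three HBSS washes, excitation 485 nm, emission 525 nm; measure: fibronectin deposition inhibition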
Each line names hits and unclear results; the compound was inactive in the other large screens; ! = a repeat was not active. The list is not random: actives were taken first. Their share in the collection is about 2%.

Cc1ccc(NC(=O)Cn2cccc2C2=NC(c3ccccc3)CO2)cc1C (stereo not drawn)	DENV2 CPE 103
O=C(C[C@H]1CC[C@H](NC(=O)C2CCOCC2)[C@H](CO)O1)NCC1CCCCC1	none (no result: CaV13 FRET inh)
O=C(O)c1ccc(N2C(=O)c3cccc4cccc(c34)C2=O)cc1	none
COc1ccc2c3c([nH]c2c1)[C@@H](CO)N(C(=O)C1CCOCC1)CC31CCN(C(=O)NC(C)C)CC1	none (no result: CaV13 FRET inh, FN deposition inh)
Cc1ccc2nc(NC(=O)CN3CCOCC3)sc2c1	none (no result: CASP6 VEID inh, DENV2 CPE, XiGFP reactiv)
O=C(NCc1ccccc1)[C@H]1[C@H](CO)[C@H]2Cn3c(ccc(-c4cccnc4)c3=O)[C@H]2N1Cc1cocn1	none (no result: CASP6 VEID inh, DENV2 CPE, CaV13 FRET inh, FN deposition inh)
C[C@@H]1CCCCO[C@H](CN(C)C(=O)c2ccccc2)[C@H](C)CN([C@@H](C)CO)C(=O)c2cc(NC(=O)CCCCCC(=O)Nc3ccccc3N)ccc2O1	DENV2 CPE 20.3 (no result: CaV13 FRET inh)
CCOC(=O)/C=C/c1cccc(C)c1O	none
COc1ccccc1CNC(=O)C[C@@H]1CC[C@@H]2[C@H](COC[C@H](O)CN2C(=O)Nc2ccc(C(F)(F)F)cc2)O1	none (no result: CaV13 FRET inh)
CN1c2ccc(-c3cccc(C#N)c3)cc2[C@@H]2[C@@H](CCN2C(=O)NC2CCCC2)[C@@H]1CO	none (no result: CaV13 FRET inh)
CCOC(=O)c1sc(NC(=O)c2ccncc2)c(C#N)c1C	DENV2 CPE 43.3
CC(C)(C)c1ccc(C(=O)Nc2cccc3ncccc23)cc1	none
C[C@H]1CN([C@@H](C)CO)C(=O)Cc2cc(NC(=O)NC3CCCCC3)ccc2O[C@H]1CN(C)Cc1ccc(-c2ccccc2)cc1	CASP6 VEID inh 42 (no result: CaV13 FRET inh, FN deposition inh)
CCOC(=O)c1c(NC(=O)c2ccncc2)sc(C)c1C	none
CCN(C[C@H]1N[C@@](CC)(C(=O)OC)[C@H]2C(=O)N(C)C(=O)[C@@H]12)S(=O)(=O)c1ccc(C(C)(C)C)cc1	none
CC(=O)NCCC(=O)Nc1cc(S(=O)(=O)N2CCCCC2)ccc1N1CCN(C)CC1	DENV2 CPE 30.6
O=C(C1CCC1)N1C[C@H]2[C@@H](c3ccccc31)[C@H](CO)N2C(=O)c1ccccc1F	none (no result: CaV13 FRET inh)
CCc1cnc(N2[C@@H](C#N)[C@@H](c3ccccc3)[C@@H]2CO)s1	DENV2 CPE 49 (no result: CaV13 FRET inh)
COc1ccccc1C(=O)N/C(=C/c1ccc(Br)cc1)C(=O)N1CCCC1	FN deposition inh 32
C[C@@H]1CCCCO[C@@H](CN(C)C(=O)Nc2ccc3c(c2)OCO3)[C@@H](C)CN([C@@H](C)CO)C(=O)c2cc(NC(=O)Nc3cccc4ccccc34)ccc2O1	DENV2 CPE 61 (no result: CaV13 FRET inh)
O=C(C[C@@H]1CC[C@H]2[C@@H](COC[C@@H](O)CN2S(=O)(=O)c2cccc(Cl)c2)O1)N1CCOCC1	DENV2 CPE 24 (no result: CaV13 FRET inh)
C[C@@H]1CN([C@@H](C)CO)C(=O)Cc2cc(NC(=O)CCCCCC(=O)Nc3ccccc3N)ccc2O[C@H]1CN(C)CC1CC1	DENV2 CPE 21.2 (no result: CaV13 FRET inh, FN deposition inh)
C[C@@H]1CN([C@H](C)CO)C(=O)c2cccc(NC(=O)C3CC3)c2O[C@H]1CN(C)CC1CCCCC1	DENV2 CPE 75 (no result: CaV13 FRET inh, FN deposition inh)
COCC(=O)N1CCCCN2[C@H](CO)[C@@H](c3ccc(-c4ccccc4)cc3)[C@H]2C1	DENV2 CPE 40.3 (no result: CaV13 FRET inh, FN deposition inh)
O=CNc1ccc2c3c(cccc13)-c1ccccc1-2	XiGFP reactiv 55
O=C(NCCCO)/C(=C/c1ccc(-c2cccc([N+](=O)[O-])c2)o1)NC(=O)c1ccccc1	none (no result: DENV2 CPE)
COc1ccc(C(=O)CC(=O)C(=O)Nc2cccc([N+](=O)[O-])c2C)cc1	DENV2 CPE 29.9
C[C@@H]1CCCCO[C@@H](CN(C)C(=O)Nc2cccc3ccccc23)[C@@H](C)CN([C@@H](C)CO)C(=O)c2cc(NC(=O)Nc3ccc(C(F)(F)F)cc3)ccc2O1	DENV2 CPE 26 (no result: CaV13 FRET inh, FN deposition inh)
COc1ccc(C(CCN2CCOCC2)c2c(OC)cc(OC)c3c(C)cc(=O)oc23)cc1 (stereo not drawn)	DENV2 CPE 56
C[C@H](CO)N1C[C@H](C)[C@@H](CN(C)S(C)(=O)=O)OCCCC[C@H](C)Oc2ccc(N(C)C)cc2C1=O	none (no result: CASP6 VEID inh, DENV2 CPE, CaV13 FRET inh, FN deposition inh)
COc1ccc(NC(=O)N[C@@H]2CC[C@@H](CCNS(=O)(=O)c3cccc(Cl)c3)O[C@@H]2CO)cc1	DENV2 CPE 114 (no result: CaV13 FRET inh)
COc1cccc(S(=O)(=O)Nc2ccc3c(c2)C(=O)N(C)C[C@@H](OC)[C@H](C)CN[C@@H](C)CO3)c1	none (no result: CaV13 FRET inh)
CCc1cnc(N2[C@H](C#N)[C@@H](c3ccccc3)[C@@H]2CO)s1	none (no result: CaV13 FRET inh)
COc1ccc2[nH]c3c4c(ccc3c2c1)C(=O)C=CC4=O	XiGFP reactiv 12
Cc1ccc(-c2nc3ncccc3o2)cc1NC(=S)NC(=O)c1ccco1	none
O=C(c1ccncc1)N1CC(=O)N2[C@H](CO)[C@@H](c3ccc(-c4ccccc4)cc3)[C@@H]2C1	none (no result: CaV13 FRET inh, FN deposition inh)
S=C(SSC(=S)N1CCOCC1)N1CCOCC1	DENV2 CPE 24.2
O=C(O)c1cccc(S(=O)(=O)NNc2ccccc2C(F)(F)F)c1	CASP6 VEID inh 40.5 (no result: XiGFP reactiv)
Cc1ccc(S(=O)(=O)N2CCOCC2)cc1NC(=O)CN(C)CC(=O)Nc1cccc(F)c1	DENV2 CPE 82.7
O=c1c2cc(N3CCOCC3)ccc2[nH]c(=S)n1Cc1ccc(Cl)cc1	FN deposition inh 41 (no result: CASP6 VEID inh, DENV2 CPE, XiGFP reactiv)
COc1cc(OC)c2ccc(=O)oc2c1C(CC(=O)N1CCOCC1)c1ccc(N(C)C)cc1 (stereo not drawn)	FN deposition inh 31 (no result: CASP6 VEID inh, DENV2 CPE)
O=C1C=C(O)c2cccc(O)c2C1=O	CASP6 VEID inh 76.7, DENV2 CPE 43.6 (no result: CaV13 FRET inh, XiGFP reactiv, FN deposition inh)
O=C1O[C@@H](c2ccccc2)[C@@H](c2ccccc2)N2[C@@H](c3ccccc3OCCO)[C@]3(C(=O)Nc4ccccc43)[C@@H](C(=O)O)[C@H]12	CASP6 VEID inh 35.6 (no result: CaV13 FRET inh, XiGFP reactiv, FN deposition inh)
CC(C)c1ccc(Nc2ncc3c(n2)CCN(C(=O)Nc2ccc(F)c(Cl)c2)C3)cc1	DENV2 CPE 20
COc1cc(OC)cc(C(=O)NNC(=O)CNC(=O)c2cccs2)c1	CASP6 VEID inh 62
C[C@H]1CN([C@@H](C)CO)C(=O)Cc2cc(NC(=O)NC3CCCCC3)ccc2O[C@@H]1CN(C)Cc1ccc(C(=O)Nc2ccccc2N)cc1	DENV2 CPE 32 (no result: CaV13 FRET inh, FN deposition inh)
O=C(C[C@@H]1CC[C@@H](NC(=O)Nc2ccc3c(c2)OCO3)[C@H](CO)O1)NCc1ccccc1	none (no result: CaV13 FRET inh, FN deposition inh)
COc1ccc(NC(=O)Nc2ccc3c(c2)CC(=O)N([C@H](C)CO)C[C@@H](C)[C@@H](CN(C)C(=O)Nc2ccc(C(F)(F)F)cc2)O3)cc1	none (no result: CASP6 VEID inh, CaV13 FRET inh, FN deposition inh)
C[C@@H]1CN([C@@H](C)CO)C(=O)c2cc(NS(C)(=O)=O)ccc2O[C@@H](C)CCCCO[C@H]1CN(C)S(=O)(=O)c1ccc(F)cc1	DENV2 CPE 67.2 (no result: CaV13 FRET inh, FN deposition inh)
C[C@@H]1CN([C@@H](C)CO)C(=O)c2cc(C#CCN(C)C)cnc2O[C@H]1CN(C)Cc1ccc(F)cc1	none (no result: CaV13 FRET inh)
COC(=O)C1=C(C)N(Cc2ccc(Cl)cc2)C(=S)NC1c1ccc(Br)cc1 (stereo not drawn)	DENV2 CPE 25
COCC(=O)Nc1ccc2c(c1)C(=O)N(C)[C@H]1CC[C@H](CC(=O)NCc3ccc(OC)cc3)O[C@@H]1CO2	none (no result: CASP6 VEID inh, CaV13 FRET inh)
CC(C)=C1C(=O)NN(c2ccc(F)c(Cl)c2)C1=O	CASP6 VEID inh 68.0 (no result: DENV2 CPE, XiGFP reactiv, FN deposition inh)

Screening results from PubChem.
